Laboratory results taken from ChEMBL document CHEMBL1126988, “Quinolone antibacterials containing the new 7-[3-(1-aminoethyl)-1- pyrrolidinyl] side chain: the effects of the 1-aminoethyl moiety and its stereochemical configurations on potency and in vivo efficacy” (J Med Chem, 1993).
Values after ≈ are worked out from the molar mass of the structure shown.

How the values were obtained:
Enterobacter cloacae = experiment: Minimum inhibitory concentration in vitro against Enterobacter cloacae MA 2646; type: functional
Klebsiella pneumoniae = experiment: Minimum inhibitory concentration was evaluated in vitro against Klebsiella pneumoniae MGH2; type: functional
Summary of the method: (§1)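 Standard microtitration broth assay against a panel of 10 Gram-positive and Gram-negative organisms. MIC read in µg/mL and averaged over multiple experiments.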

Streptococcus pyogenes [1] = experiment: Compounds were evaluated in vivo for antibacterial activity for mouse protection against Streptococcus pyogenes C 203 after oral administration; type: functional; settings: for ED50: Streptococcus pyogenes, C 203, po, read-out: PD50
Enterococcus faecalis = experiment: Minimum inhibitory concentration was evaluated in vitro against Enterococcus faecalis MGH-2; type: functional; summary of the method: as §1
DNA gyrase = DNA gyrase (Escherichia coli, UniProt P0AES4+P0AES6); experiment: Inhibition against DNA gyrase; type: protein-complex assay
Staphylococcus aureus [2] = experiment: Minimum inhibitory concentration was evaluated in vitro against Staphylococcus aureus H 228; type: functional; summary of the method: as §1
Streptococcus pyogenes [3] = experiment: Antibacterial activity measured as mouse protection against Streptococcus pyogenes C 203 after subcutaneous administration; type: functional; settings: for ED50: Streptococcus pyogenes, C 203, sc, read-out: PD50
Pseudomonas aeruginosa = experiment: Minimum inhibitory concentration was evaluated in vitro against Pseudomonas aeruginosa UI-18; type: functional; summary of the method: as §1
Providencia rettgeri = experiment: Minimum inhibitory concentration was evaluated in vitro against Providencia rettgeri M1771; type: functional; summary of the method: as §1
Escherichia coli [4] = experiment: Antibacterial activity in vitro against Escherichia coli Vogel; type: functional; summary of the method: as §1
Streptococcus pneumoniae = experiment: Minimum inhibitory concentration was evaluated in vitro against Streptococcus pneumoniae SV-1; type: functional; summary of the method: as §1
Staphylococcus aureus [5] = experiment: Minimum inhibitory concentration was evaluated in vitro against Staphylococcus aureus UC 76; type: functional; summary of the method: as §1
Streptococcus pyogenes [6] = experiment: Minimum inhibitory concentration was evaluated in vitro against Streptococcus pyogenes C 203; type: functional; summary of the method: as §1
Escherichia coli [7] = experiment: Antibacterial activity against Escherichia coli Vogel after subcutaneous administration in mouse; type: functional; settings: Escherichia coli, sc; read-out: PD50
Mus musculus = species: Mus musculus; experiment: Compounds were evaluated for phototoxicity no-effect dose in mouse; type: functional
Summary of the method: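 Depilated female CD-1 mice, five per dose plus controls. Animals are dosed orally and then exposed daily to UV-A (320–400 nm) for 3 h, for up to 4 days or until a definite positive response. Redness or erythema relative to controls, read 24 h after irradiation, counts as positive. Reported as the highest dose with no effect (mg/kg).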

Escherichia coli [8] = experiment: Antibacterial activity against Escherichia coli Vogel after oral administration in mouse; type: functional; settings: Escherichia coli, po; read-out: PD50
[9] = Clonogenic cytotoxicity against hamster V-79 cells; type: functional, Cricetulus griseus, V79
Summary of the method: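 Chinese hamster V-79 cells grown overnight, then drug-treated for 3 h at 37 °C. Medium is replaced with fresh medium and cells are incubated 5 days to allow colony formation. IC50 (µg/mL) is the concentration inhibiting colony formation by 50% relative to control.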

[10] = Enterobacter cloacae, read-out: MIC
[11] = Klebsiella pneumoniae, read-out: MIC
[12] = Enterococcus faecalis, read-out: MIC
[13] = Staphylococcus aureus, read-out: MIC
[14] = Pseudomonas aeruginosa, read-out: MIC
[15] = Providencia rettgeri, read-out: MIC
[16] = Escherichia coli, read-out: MIC
[17] = Streptococcus pneumoniae, read-out: MIC
[18] = Streptococcus pyogenes, read-out: MIC

SMILES	MIC (Enterobacter cloacae; [10]) [µg/mL]	MIC (Klebsiella pneumoniae; [11]) [µg/mL]	ED50 (Streptococcus pyogenes [1]) [mg/kg]	MIC (Enterococcus faecalis; [12]) [µg/mL]	IC50 (DNA gyrase) [µM]	MIC (Staphylococcus aureus [2]; [13]) [µg/mL]	ED50 (Streptococcus pyogenes [3]) [mg/kg]	MIC (Pseudomonas aeruginosa; [14]) [µg/mL]	MIC (Providencia rettgeri; [15]) [µg/mL]	MIC (Escherichia coli [4]; [16]) [µg/mL]	MIC (Streptococcus pneumoniae; [17]) [µg/mL]	MIC (Staphylococcus aureus [5]; [13]) [µg/mL]	MIC (Streptococcus pyogenes [6]; [18]) [µg/mL]	ED50 (Escherichia coli [7]) [mg/kg]	Dose (Mus musculus) [mg/kg]	ED50 (Escherichia coli [8]) [mg/kg]	Cytotoxicity [9] [µg/mL]	further results
C[C@@H](N)[C@@H]1CCN(c2nc3c(cc2F)c(=O)c(C(=O)O)cn3C2CC2)C1	0.05 (≈ 0.139 µM)	0.1 (≈ 0.277 µM)	14	0.05 (≈ 0.139 µM)	2.08	0.05 (≈ 0.139 µM)	2	0.8 (≈ 2.22 µM)	0.4 (≈ 1.11 µM)	0.05 (≈ 0.139 µM)	0.006 (≈ 0.0166 µM)	0.006 (≈ 0.0166 µM)	0.013 (≈ 0.0361 µM)					
CN[C@H](C)[C@H]1CCN(c2c(F)c(N)c3c(=O)c(C(=O)O)cn(C4CC4)c3c2F)C1 (mixture of isomers)														0.4	<30	3	17	MIC (Enterobacter cloacae): 0.025 µg/mL; MIC (Klebsiella pneumoniae): 0.05 µg/mL; PD50 (Streptococcus pyogenes [1]): 0.6 mg/kg; MIC (Enterococcus faecalis): 0.013 µg/mL; MIC (Staphylococcus aureus [2]): 0.003 µg/mL; PD50 (Streptococcus pyogenes [3]): 0.3 mg/kg; MIC (Pseudomonas aeruginosa): 0.8 µg/mL; MIC (Providencia rettgeri): 0.1 µg/mL; MIC (Escherichia coli [4]): 0.025 µg/mL; MIC (Streptococcus pneumoniae): 0.003 µg/mL; MIC (Staphylococcus aureus [5]): 0.003 µg/mL; MIC (Streptococcus pyogenes [6]): 0.003 µg/mL
CC1(CN)CCN(c2cc3c(cc2F)c(=O)c(C(=O)O)cn3C2CC2)C1 (stereo not given)			31		2.78	0.1 (≈ 0.278 µM)	3		0.8 (≈ 2.23 µM)			0.013 (≈ 0.0362 µM)		3		43		
NC1CCN(c2nc3c(cc2F)c(=O)c(C(=O)O)cn3-c2ccc(F)cc2F)C1 (stereo not given) [TOSUFLOXACIN]	0.025 (≈ 0.0618 µM)	0.1 (≈ 0.247 µM)	5	0.1 (≈ 0.247 µM)		0.05 (≈ 0.124 µM)	3	0.4 (≈ 0.989 µM)	0.1 (≈ 0.247 µM)	0.025 (≈ 0.0618 µM)	0.05 (≈ 0.124 µM)	0.013 (≈ 0.0322 µM)	0.05 (≈ 0.124 µM)	0.2	>100	0.5	120	
CNC(C)C1CCN(c2nc3c(cc2F)c(=O)c(C(=O)O)cn3-c2ccc(F)cc2F)C1 (racemic)	0.8 (≈ 1.79 µM)	0.8 (≈ 1.79 µM)	4	0.2 (≈ 0.448 µM)		0.1 (≈ 0.224 µM)	1	3.1 (≈ 6.94 µM)	1.6 (≈ 3.58 µM)	0.4 (≈ 0.896 µM)	0.025 (≈ 0.056 µM)	0.025 (≈ 0.056 µM)	0.05 (≈ 0.112 µM)	2	>100	6	310	
CN[C@H](C)[C@H]1CCN(c2c(F)cc3c(=O)c(C(=O)O)cn(C4CC4)c3c2C(F)(F)F)C1 (mixture of isomers)	0.4	0.8	0.8	0.1		0.025	0.3	3.1	0.8	0.4	0.013	0.013	0.013	2	>100	4	130	
NC1CCN(c2cc3c(cc2F)c(=O)c(C(=O)O)cn3C2CC2)C1 (stereo not given)	0.025 (≈ 0.0754 µM)	0.05 (≈ 0.151 µM)		0.1 (≈ 0.302 µM)	0.754	0.2 (≈ 0.604 µM)						0.025 (≈ 0.0754 µM)	0.1 (≈ 0.302 µM)			3		
Nc1c(F)c(N2CCC(N)C2)c(F)c2c1c(=O)c(C(=O)O)cn2C1CC1 (stereo not given)	0.013 (≈ 0.0357 µM)	0.006 (≈ 0.0165 µM)	28	0.025 (≈ 0.0686 µM)		0.013 (≈ 0.0357 µM)	8	0.05 (≈ 0.137 µM)	0.025 (≈ 0.0686 µM)	0.006 (≈ 0.0165 µM)	0.006 (≈ 0.0165 µM)	0.006 (≈ 0.0165 µM)	0.025 (≈ 0.0686 µM)	0.3	55	1	15	
CCNC[C@@H]1CCN(c2c(F)cc3c(=O)c(C(=O)O)cn(CC)c3c2F)C1	0.2 (≈ 0.527 µM)	0.1 (≈ 0.264 µM)	10	0.1 (≈ 0.264 µM)		0.05 (≈ 0.132 µM)	4	1.6 (≈ 4.22 µM)	0.2 (≈ 0.527 µM)	0.1 (≈ 0.264 µM)	0.1 (≈ 0.264 µM)	0.05 (≈ 0.132 µM)	0.1 (≈ 0.264 µM)	3	1.5	10	190	
